Laboratory results: ChEMBL document CHEMBL2176869, “Discovery of TAK-875: A Potent, Selective, and Orally Bioavailable GPR40 Agonist” (ACS Med Chem Lett, 2010)
Calls of active or inactive are those of the source. The rule behind the calls is not given here.

Columns and labels:
[1] = biological target: Free fatty acid receptor 1 (Rattus norvegicus, UniProt Q8K3T4); experiment: Displacement of 3-[4-({2',6'-dimethyl-6-[(4-[3H])phenylmethoxy]biphenyl-3-yl}methoxy)phenyl]propanoic acid from rat GPR40 expressed in CHO membranes after 90 mins by liquid scintillation counting in presence of 0.2 % BSA; type: cell membranes, Membrane
Chain of Free fatty acid receptor 1 (Rattus norvegicus, UniProt Q8K3T4) (Q8K3T4 whole entry): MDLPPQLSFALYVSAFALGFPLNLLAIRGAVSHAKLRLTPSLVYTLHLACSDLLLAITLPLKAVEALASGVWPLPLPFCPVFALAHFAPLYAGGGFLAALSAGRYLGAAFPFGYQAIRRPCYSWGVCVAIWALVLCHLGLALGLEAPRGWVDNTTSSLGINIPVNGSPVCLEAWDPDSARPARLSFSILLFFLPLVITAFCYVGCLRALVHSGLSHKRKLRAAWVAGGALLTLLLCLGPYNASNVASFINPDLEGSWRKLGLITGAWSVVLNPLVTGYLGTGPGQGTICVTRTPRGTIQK

[2] = biological target: T1, Free fatty acid receptor 1 (Homo sapiens, UniProt O14842); experiment: Displacement of 3-[4-({2',6'-dimethyl-6-[(4-[3H])phenylmethoxy]biphenyl-3-yl}methoxy)phenyl]propanoic acid from human GPR40 expressed in CHO membranes after 90 mins by liquid scintillation counting in presence of 0.2 % BSA; type: cell membranes
T1 sequence (O14842 whole entry): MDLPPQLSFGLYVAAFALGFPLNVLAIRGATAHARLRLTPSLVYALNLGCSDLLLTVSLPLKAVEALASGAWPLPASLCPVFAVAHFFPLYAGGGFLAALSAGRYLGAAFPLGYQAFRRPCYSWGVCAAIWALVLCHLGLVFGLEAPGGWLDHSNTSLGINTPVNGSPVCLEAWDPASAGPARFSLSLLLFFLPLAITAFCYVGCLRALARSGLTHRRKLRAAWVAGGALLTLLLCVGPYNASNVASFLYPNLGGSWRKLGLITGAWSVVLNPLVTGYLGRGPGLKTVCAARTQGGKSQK

[3] = biological target: T1, Free fatty acid receptor 1; experiment: Agonist activity at human GPR40 expressed in CHO cells assessed as calcium influx by FLIPR assay in presence of 0.1 % BSA; type: functional, cell-based
[4] = Clearance in fasted dog at 0.5 mg/kg, iv; type: ADME, organism-based, Canis lupus familiaris; design: dose 0.5 mg/kg, route intravenous; conditions: in vivo
In short: (§1)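 Dogs given 0.5 mg/kg iv or 1 mg/kg po, with plasma PK parameters derived. Cmax and AUC are reported as anhydrous-compound equivalents. Means of n = 4 dogs.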

[5] = biological target: T2, Free fatty acid receptor 2 (Homo sapiens, UniProt O15552); experiment: Agonist activity at human GPR43 expressed in 293 cells assessed as cAMP accumulation after 30 mins by Alphascreen method; type: functional, cell-based, HEK293
T2 sequence (O15552 whole entry): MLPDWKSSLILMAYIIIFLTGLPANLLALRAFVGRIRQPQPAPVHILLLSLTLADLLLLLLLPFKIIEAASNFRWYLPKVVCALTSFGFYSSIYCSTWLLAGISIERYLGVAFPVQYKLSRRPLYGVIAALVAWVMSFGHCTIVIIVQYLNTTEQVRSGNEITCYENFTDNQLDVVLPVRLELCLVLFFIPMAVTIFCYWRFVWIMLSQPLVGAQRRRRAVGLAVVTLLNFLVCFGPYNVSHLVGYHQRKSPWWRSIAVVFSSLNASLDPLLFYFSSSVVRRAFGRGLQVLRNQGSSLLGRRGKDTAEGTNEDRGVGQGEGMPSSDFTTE

[6] = Oral bioavailability in fasted dog at 1 mg/kg; type: ADME, organism-based, Canis lupus familiaris; conditions: in vivo; in short: as §1
[7] = Cmax in fasted Crl:CD(SD) rat at 3 mg/kg, po; type: ADME, organism-based; design: dose 3 mg/kg, route oral; conditions: in vivo
In short: (§2)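 Rats dosed at 1 mg/kg iv or 3 mg/kg po, with plasma sampling for PK parameters. Cmax and AUC are expressed as anhydrous-compound equivalents. Values are means of n = 3 rats.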

Rattus norvegicus [8] = experiment: Antidiabetic activity in po dosed Wistar fatty rat assessed as augmentation of insulin secretion at administered 1 hr prior glucose challenge as single dose by OGTT; type: functional; conditions: read-out: MED
In short: (§3)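 Female Wistar fatty rats got a single oral dose of 0.3–3 mg/kg 1 h before a 1 g/kg oral glucose challenge (OGTT). Plasma glucose and insulin were followed over time. Read-outs were incremental AUC0–120 min for glucose and AUCpre–30 min for insulin. Means ± SD, n = 6; compared with vehicle control by one-tailed Williams' test.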

Rattus norvegicus [9] = experiment: Antidiabetic activity in po dosed Wistar fatty rat assessed as reduction in blood glucose excursion at administered 1 hr prior glucose challenge as single dose by OGTT; type: functional; conditions: read-out: MED; in short: as §3
[10] = Oral bioavailability in fasted Crl:CD(SD) rat at 3 mg/kg; type: ADME, organism-based; conditions: in vivo; in short: as §2
[11] = Volume of distribution at steady state in fasted dog at 0.5 mg/kg, iv; type: ADME, organism-based, Canis lupus familiaris; design: dose 0.5 mg/kg, route intravenous; conditions: in vivo, read-out: Vdss; in short: as §1
[12] = Tmax in fasted Crl:CD(SD) rat at 3 mg/kg, po; type: ADME, organism-based; design: dose 3 mg/kg, route oral; conditions: in vivo; in short: as §2
[13] = Terminal half life in fasted dog at 1 mg/kg, po; type: ADME, organism-based, Canis lupus familiaris; design: dose 1 mg/kg, route oral; conditions: in vivo, read-out: t1/2lambda (converted); in short: as §1
Rattus norvegicus [14] = experiment: Antidiabetic activity in Wistar fatty rat assessed as reduction in blood glucose excursion at 0.3 to 3 mg/kg, po administered 1 hr prior glucose challenge as single dose by OGTT; type: functional, organism-based; in short: as §3
Rattus norvegicus [15] = experiment: Antidiabetic activity in Wistar fatty rat assessed as augmentation of insulin secretion at 0.3 to 3 mg/kg, po administered 1 hr prior glucose challenge as single dose by OGTT
[16] = AUC (0 to 24 hrs) in fasted Crl:CD(SD) rat at 3 mg/kg, po; type: ADME, organism-based; design: time < 24 hr, dose 3 mg/kg, route oral; conditions: plasma; in short: as §2
[17] = Volume of distribution at steady state in fasted Crl:CD(SD) rat at 1 mg/kg, iv; type: ADME, organism-based; design: dose 1 mg/kg, route intravenous; conditions: in vivo, read-out: Vdss; in short: as §2
[18] = Terminal half life in fasted dog at 0.5 mg/kg, iv; type: ADME, organism-based, Canis lupus familiaris; design: dose 0.5 mg/kg, route intravenous; conditions: in vivo, read-out: t1/2lambda (converted); in short: as §1
[19] = biological target: T3, Free fatty acid receptor 3 (Homo sapiens, UniProt O14843); experiment: Agonist activity at human GPR41 expressed in 293 cells assessed as cAMP accumulation after 30 mins by Alphascreen method; type: functional, cell-based, HEK293
T3 sequence (O14843 whole entry): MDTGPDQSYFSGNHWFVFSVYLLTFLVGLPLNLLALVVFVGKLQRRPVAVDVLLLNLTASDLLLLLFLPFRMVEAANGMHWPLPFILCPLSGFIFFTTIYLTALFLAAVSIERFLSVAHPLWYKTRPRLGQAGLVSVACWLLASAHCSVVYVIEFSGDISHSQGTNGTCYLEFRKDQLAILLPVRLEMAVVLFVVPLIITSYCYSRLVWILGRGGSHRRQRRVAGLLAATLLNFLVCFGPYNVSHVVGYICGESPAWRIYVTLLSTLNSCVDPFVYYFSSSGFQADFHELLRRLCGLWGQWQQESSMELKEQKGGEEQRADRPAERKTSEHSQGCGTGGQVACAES

[20] = biological target: T4, Free fatty acid receptor 4 (Homo sapiens, UniProt Q5NUL3); experiment: Agonist activity at human GPR120 expressed in CHO cells assessed as calcium influx after 30 mins by FLIPR assay; type: functional, cell-based
T4 sequence (Q5NUL3 whole entry): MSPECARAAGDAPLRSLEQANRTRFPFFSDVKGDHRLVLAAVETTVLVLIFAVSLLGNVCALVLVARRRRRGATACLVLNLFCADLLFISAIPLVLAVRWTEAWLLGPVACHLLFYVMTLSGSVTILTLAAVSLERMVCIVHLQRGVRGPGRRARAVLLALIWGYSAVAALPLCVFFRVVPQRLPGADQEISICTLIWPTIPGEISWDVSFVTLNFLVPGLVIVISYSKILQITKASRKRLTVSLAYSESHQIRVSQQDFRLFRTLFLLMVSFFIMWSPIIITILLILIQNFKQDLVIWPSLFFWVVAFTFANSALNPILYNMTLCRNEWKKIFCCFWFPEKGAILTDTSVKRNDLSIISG

[21] = Terminal half life in fasted Crl:CD(SD) rat at 1 mg/kg, iv; type: ADME, organism-based; design: dose 1 mg/kg, route intravenous; conditions: in vivo, read-out: t1/2lambda (converted); in short: as §2
[22] = Terminal half life in fasted Crl:CD(SD) rat at 3 mg/kg, po; type: ADME, organism-based; design: dose 3 mg/kg, route oral; conditions: in vivo, read-out: t1/2lambda (converted); in short: as §2
[23] = Clearance in fasted Crl:CD(SD) rat at 1 mg/kg, iv; type: ADME, organism-based; design: dose 1 mg/kg, route intravenous; conditions: in vivo; in short: as §2
[24] = AUC (0 to 24 hrs) in fasted dog at 1 mg/kg, po; type: ADME, organism-based, Canis lupus familiaris; design: time < 24 hr, dose 1 mg/kg, route oral; conditions: plasma; in short: as §1
[25] = Cmax in fasted dog at 1 mg/kg, po; type: ADME, organism-based, Canis lupus familiaris; design: dose 1 mg/kg, route oral; conditions: in vivo; in short: as §1
[26] = Tmax in fasted dog at 1 mg/kg, po; type: ADME, organism-based, Canis lupus familiaris; design: dose 1 mg/kg, route oral; conditions: in vivo; in short: as §1

For `Cc1cc(OCCCS(C)(=O)=O)cc(C)c1-c1cccc(COc2ccc3c(c2)OC[C@@H]3CC(=O)O)c1`, which Ki [1] is on record?
The Ki was 1600 nM.

What does the source list for `Cc1cccc(C)c1-c1cccc(COc2ccc3c(c2)CCC3CC(=O)O)c1` (centres undefined)?
Ki [2]: 210 nM; EC50 [3]: 28 nM; Ki [1]: 520 nM

With `Cc1cc(OCCCS(C)(=O)=O)cc(C)c1-c1cccc(COc2ccc3c(c2)OC[C@H]3CC(=O)O)c1.O` as the molecule, how does the clearance [4] read?
Its clearance is 0.496 mL/min/kg.

What about the EC50 [5] of the same molecule?
Its EC50 is over 10000 nM.

What about the bioavailability [6] of the same molecule?
Its bioavailability is 92.4%.

And the Cmax [7]?
Its Cmax is 5770 ng/mL.

And the minimal effective dose (Rattus norvegicus [8])?
The minimal effective dose was 1 mg/kg.

What about the minimal effective dose (Rattus norvegicus [9]) of the same molecule?
The minimal effective dose was 1 mg/kg.

What about the bioavailability [10] of the same molecule?
Its bioavailability is 76%.

What about the Vd [11] of the same molecule?
The Vd was 0.225 L/kg.

What about the Tmax [12] of the same molecule?
The Tmax was 1 h.

And the half-life [13]?
The half-life was 7.5 h.

And the Activity (Rattus norvegicus [14])?
The Activity was “Active”.

And the Activity (Rattus norvegicus [15])?
Its Activity is “Active”.

And the AUC(0-t) at 24 h [16]?
The AUC(0-t) at 24 h was 65000 ng·h/mL.

And the Vd [17]?
Its Vd is 0.208 L/kg.

And the half-life [18]?
The half-life was 5.9 h.

And the EC50 [19]?
Its EC50 is over 10000 nM.

And the EC50 [20]?
The EC50 was over 10000 nM.

And the Ki [1]?
Its Ki is 140 nM.

What about the half-life [21] of the same molecule?
Its half-life is 4.7 h.

What about the half-life [22] of the same molecule?
The half-life was 4.1 h.

What about the clearance [23] of the same molecule?
Its clearance is 0.569 mL/min/kg.

What about the AUC(0-t) at 24 h [24] of the same molecule?
The AUC(0-t) at 24 h was 29400 ng·h/mL.

And the Cmax [25]?
The Cmax was 3290 ng/mL.

What about the Tmax [26] of the same molecule?
The Tmax was 2 h.

For `Cc1cccc(C)c1-c1cccc(COc2ccc3c(c2)OCCC(C(=O)O)C3)c1` (centres undefined), which Ki [2] is on record?
The Ki was 270 nM.

What about the EC50 [3] of the same molecule?
The EC50 was 49 nM.

What about the Ki [1] of the same molecule?
The Ki was over 10000 nM.

What does the source list for `Cc1cccc(C)c1-c1cccc(COc2ccc3c(c2)OCC3CC(=O)O)c1` (centres undefined)?
Ki [2]: 170 nM; EC50 [3]: 22 nM; Ki [1]: 1100 nM

What does the source list for `Cc1cccc(C)c1-c1cccc(COc2ccc3c(CC(=O)O)coc3c2)c1`?
Ki [2]: > 10000 nM; EC50 [3]: 1700 nM; Ki [1]: > 10000 nM

With `Cc1cccc(C)c1-c1cccc(COc2ccc(CCC(=O)O)c(F)c2)c1` as the molecule, how does the Ki [1] read?
Its Ki is 54 nM.

Which results are given for `Cc1cccc(C)c1-c1cccc(COc2ccc3c(c2)CCCCC3CC(=O)O)c1` (centres undefined)?
Ki [2]: 2400 nM; EC50 [3]: 540 nM; Ki [1]: > 10000 nM

With `Cc1cccc(C)c1-c1cccc(COc2ccc3c(c2)CCCC3CC(=O)O)c1` (centres undefined) as the molecule, how does the Ki [2] read?
The Ki was 59 nM.

And the EC50 [3]?
Its EC50 is 23 nM.

What about the Ki [1] of the same molecule?
The Ki was 3700 nM.
